Read-outs that look alike come from different tables or passages of the source. Values belong to the compound of their own block, whether it stands above or below them.
How the values were obtained:
[1] = target: LRRK2 (Homo sapiens, UniProt Q5S007); experiment: LRRK2 kinase activity in vitro assay; format: biochemical
[2] = target: T1, BRD4 (BD1) (Homo sapiens, UniProt O60885); experiment: BRD4-1 AlphaScreen binding assay
[3] = target: T1, BRD4 (BD1); experiment: BRD4-1 AlphaScreen binding assay; remark: listed apart in the source
[4] = target: ERK5 (Homo sapiens, UniProt Q13164); experiment: ERK5 kinase activity in vitro assay; format: biochemical; details: for IC50: read-out: Enzymatic IC50 (ERK5), in vitro assay, average of 2 replicates ± SD
ERK5 (Homo sapiens, UniProt Q13164), sequence (Q13164 whole entry): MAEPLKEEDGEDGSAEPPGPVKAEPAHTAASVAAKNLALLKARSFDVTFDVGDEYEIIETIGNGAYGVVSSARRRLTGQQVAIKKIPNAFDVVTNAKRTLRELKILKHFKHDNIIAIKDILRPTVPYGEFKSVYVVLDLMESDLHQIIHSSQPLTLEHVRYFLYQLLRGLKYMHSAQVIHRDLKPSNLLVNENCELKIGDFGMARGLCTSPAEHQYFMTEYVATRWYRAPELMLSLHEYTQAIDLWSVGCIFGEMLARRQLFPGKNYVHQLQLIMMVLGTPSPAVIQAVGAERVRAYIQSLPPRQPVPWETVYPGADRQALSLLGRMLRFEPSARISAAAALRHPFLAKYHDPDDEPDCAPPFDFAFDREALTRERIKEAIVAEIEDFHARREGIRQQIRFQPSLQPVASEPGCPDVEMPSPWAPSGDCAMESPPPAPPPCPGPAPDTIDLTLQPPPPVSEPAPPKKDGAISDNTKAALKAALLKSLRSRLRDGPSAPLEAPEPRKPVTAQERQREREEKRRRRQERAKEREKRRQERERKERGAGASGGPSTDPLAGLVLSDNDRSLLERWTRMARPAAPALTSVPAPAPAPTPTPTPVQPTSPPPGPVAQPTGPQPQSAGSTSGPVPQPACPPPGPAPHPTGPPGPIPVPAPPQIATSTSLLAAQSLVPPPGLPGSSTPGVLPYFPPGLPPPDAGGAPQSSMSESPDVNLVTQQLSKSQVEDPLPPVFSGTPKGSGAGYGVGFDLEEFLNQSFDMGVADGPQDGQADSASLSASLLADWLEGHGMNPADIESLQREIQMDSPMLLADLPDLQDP

[5] = system: 797 NUT-midline carcinoma cells; experiment: 797 NMC cell viability assay; format: cell-based; details: read-out: Viability IC50 (BRD4), Cell Titer Glo, 3 days, average of 3 replicates ± SD
How it was run: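 797 NUT-midline carcinoma cells were seeded at 5,000 cells/well and exposed for 3 days to a range of test compound concentrations or DMSO. Relative cell number was read with Cell Titer Glo following the kit instructions. The methods state 6 replicates; the reported IC50 is the mean of 3 replicates ± SD.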

[6] = system: ERK5; experiment: Cellular assay of ERK5; format: cell-based, Human
[7] = system: ERK5; experiment: KinomeScan kinome profiling, ERK5; format: binding; details: 1 μM, panel of 468 human kinases
How it was run: (§1)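 KinomeScan ScanMAX binding panel, single test compound concentration of 1 μM. A hit was defined as an Ambit score below 10%.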

[8] = target: T2, DCAMKL2 (Homo sapiens, UniProt Q8N568); experiment: KinomeScan kinome profiling, DCAMKL2; format: binding; details: 1 μM, panel of 468 human kinases
T2 sequence (Q8N568 1-766): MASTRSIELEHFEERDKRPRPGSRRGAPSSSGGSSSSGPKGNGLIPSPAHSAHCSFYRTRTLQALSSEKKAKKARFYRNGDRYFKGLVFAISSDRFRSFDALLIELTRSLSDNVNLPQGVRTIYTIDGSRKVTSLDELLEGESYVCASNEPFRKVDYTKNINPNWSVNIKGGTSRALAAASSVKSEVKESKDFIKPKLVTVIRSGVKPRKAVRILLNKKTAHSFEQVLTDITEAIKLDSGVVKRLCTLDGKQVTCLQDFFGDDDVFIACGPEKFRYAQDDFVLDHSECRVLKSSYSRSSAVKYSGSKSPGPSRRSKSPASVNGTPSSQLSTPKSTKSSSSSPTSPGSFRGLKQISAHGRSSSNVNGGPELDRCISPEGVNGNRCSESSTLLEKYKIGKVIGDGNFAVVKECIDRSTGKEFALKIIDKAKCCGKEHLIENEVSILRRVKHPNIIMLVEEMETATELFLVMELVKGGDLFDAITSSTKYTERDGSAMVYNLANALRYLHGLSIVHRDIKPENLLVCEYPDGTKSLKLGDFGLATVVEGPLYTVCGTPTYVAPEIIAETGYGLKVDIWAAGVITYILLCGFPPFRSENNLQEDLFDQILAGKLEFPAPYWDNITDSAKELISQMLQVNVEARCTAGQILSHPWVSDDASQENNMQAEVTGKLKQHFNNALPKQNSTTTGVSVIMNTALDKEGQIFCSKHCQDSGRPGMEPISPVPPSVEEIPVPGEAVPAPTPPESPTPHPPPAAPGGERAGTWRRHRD
How it was run: as §1

[9] = system: DCAMKL2; experiment: DCAMKL2 biochemical enzyme assay; details: in vitro biochemical enzyme assays
[10] = Variable temperature 1H NMR, interconversion of conformers; format: physicochemical
[11] = system: panel of 32 bromodomains; experiment: BROMOscan bromodomain profiling; format: binding; details: 10 μM
[12] = read-out: Biochemical IC50 (BRD4, μM) a, AlphaScreen, Dana-Farber, average of 2 replicates ± SE
[13] = read-out: Biochemical IC50 (BRD4, μM) b, AlphaScreen, University of Oxford, average of 4 replicates ± SD
[14] = read-out: Enzymatic IC50 (LRRK2), Adapta assay format, average of 2 replicates ± SD
[15] = Homo sapiens, HeLa, read-out: Cellular EC50 (ERK5, μM)

LRRK2, sequence (Q5S007 whole entry): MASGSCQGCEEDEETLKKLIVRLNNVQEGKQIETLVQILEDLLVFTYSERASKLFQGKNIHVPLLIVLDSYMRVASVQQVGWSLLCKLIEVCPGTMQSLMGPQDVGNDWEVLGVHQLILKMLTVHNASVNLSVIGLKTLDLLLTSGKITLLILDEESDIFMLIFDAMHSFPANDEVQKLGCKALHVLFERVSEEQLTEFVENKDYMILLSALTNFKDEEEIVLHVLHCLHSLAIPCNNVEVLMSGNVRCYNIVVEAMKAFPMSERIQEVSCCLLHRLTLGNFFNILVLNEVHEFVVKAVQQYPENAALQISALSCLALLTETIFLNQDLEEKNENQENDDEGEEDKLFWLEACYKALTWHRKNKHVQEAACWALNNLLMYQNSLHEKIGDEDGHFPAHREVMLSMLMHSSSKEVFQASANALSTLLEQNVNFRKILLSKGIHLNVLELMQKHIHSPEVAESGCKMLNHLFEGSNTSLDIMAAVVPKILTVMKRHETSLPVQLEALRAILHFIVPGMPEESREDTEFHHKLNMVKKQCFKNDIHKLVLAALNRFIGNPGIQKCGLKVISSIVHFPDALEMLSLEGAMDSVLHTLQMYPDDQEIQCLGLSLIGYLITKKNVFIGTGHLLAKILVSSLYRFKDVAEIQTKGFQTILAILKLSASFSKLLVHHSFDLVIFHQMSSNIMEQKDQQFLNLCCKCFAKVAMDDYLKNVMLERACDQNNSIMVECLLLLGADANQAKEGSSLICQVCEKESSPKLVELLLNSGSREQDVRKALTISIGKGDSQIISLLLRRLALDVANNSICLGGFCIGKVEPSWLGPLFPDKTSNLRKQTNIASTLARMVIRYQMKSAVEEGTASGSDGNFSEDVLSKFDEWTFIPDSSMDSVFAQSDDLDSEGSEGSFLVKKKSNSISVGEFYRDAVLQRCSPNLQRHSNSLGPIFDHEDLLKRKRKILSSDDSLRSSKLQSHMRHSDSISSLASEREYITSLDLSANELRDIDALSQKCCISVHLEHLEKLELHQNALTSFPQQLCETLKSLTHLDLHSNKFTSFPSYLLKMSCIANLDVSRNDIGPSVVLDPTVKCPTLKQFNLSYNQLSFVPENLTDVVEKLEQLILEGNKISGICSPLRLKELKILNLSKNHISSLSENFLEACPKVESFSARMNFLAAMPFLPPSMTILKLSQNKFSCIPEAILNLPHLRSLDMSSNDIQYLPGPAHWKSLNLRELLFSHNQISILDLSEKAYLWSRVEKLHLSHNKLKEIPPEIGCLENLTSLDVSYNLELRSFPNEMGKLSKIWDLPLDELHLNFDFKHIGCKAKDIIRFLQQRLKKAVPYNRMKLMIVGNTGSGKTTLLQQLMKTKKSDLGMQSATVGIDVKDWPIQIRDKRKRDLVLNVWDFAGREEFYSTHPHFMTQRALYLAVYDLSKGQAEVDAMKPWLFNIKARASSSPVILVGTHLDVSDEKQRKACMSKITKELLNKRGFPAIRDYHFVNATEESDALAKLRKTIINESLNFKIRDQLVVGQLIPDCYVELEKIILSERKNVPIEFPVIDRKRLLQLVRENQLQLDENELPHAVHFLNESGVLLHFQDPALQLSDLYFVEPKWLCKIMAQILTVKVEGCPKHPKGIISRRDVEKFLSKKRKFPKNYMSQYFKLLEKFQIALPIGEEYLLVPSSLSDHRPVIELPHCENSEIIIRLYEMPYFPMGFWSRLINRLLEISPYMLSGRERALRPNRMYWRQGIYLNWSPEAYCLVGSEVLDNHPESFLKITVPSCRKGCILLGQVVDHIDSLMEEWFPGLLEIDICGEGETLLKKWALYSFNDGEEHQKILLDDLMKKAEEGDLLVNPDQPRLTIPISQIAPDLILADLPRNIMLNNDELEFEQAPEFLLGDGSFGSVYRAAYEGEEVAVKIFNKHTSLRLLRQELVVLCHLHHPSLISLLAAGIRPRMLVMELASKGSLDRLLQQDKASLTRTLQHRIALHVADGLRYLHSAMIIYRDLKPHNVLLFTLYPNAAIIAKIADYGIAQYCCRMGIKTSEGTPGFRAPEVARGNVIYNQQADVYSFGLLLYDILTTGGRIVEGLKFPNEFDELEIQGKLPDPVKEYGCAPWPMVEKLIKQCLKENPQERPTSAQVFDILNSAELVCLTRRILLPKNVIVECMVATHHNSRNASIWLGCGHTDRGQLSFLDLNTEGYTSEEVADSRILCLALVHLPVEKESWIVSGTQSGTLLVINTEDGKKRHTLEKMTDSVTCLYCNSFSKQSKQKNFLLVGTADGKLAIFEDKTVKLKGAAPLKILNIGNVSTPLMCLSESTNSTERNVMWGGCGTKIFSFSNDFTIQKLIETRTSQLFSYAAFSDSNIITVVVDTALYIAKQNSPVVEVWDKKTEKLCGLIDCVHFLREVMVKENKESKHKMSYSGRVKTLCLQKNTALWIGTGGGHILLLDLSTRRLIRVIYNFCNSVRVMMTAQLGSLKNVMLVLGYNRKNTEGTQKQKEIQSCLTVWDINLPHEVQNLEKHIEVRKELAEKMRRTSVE

IC50 [1]: 942 ± 569 nM
SMILES: CCOc1cc(C(=O)N2CCC(N3CCN(C)CC3)CC2)ccc1Nc1ncc2c(n1)N(S(C)(=O)=O)c1ccccc1C(=O)N2C [AX15836, reference compound]

IC50 [2, 12]: 5.42 ± 0.18 µM
IC50 [3, 13]: 6.31 ± 1.93 µM
improved ERK5 activity compared to XMD17–109 (ERK5-IN-1) [4]: 2 fold
IC50 [4]: 88 ± 5 nM
selectivity for ERK5 relative to LRRK2 ([1]; in vitro biochemical enzyme assays): 1.2 folds
IC50 [1, 14]: 109 ± 14 nM
IC50 [5]: > 10000 nM
EC50 ([6]; read-out: Cellular EC50 (ERK5), EGF-stimulated autophosphorylation of ERK5 in Hela cells, average of 2 replicates ± SD): 0.02 ± 0.003 µM
Ambit score (DCAMKL2) [8]: less than 10%
selectivity for ERK5 relative to DCAMKL2 [9]: 2.5 folds
Calc ΔErac ([10]; calculated energy barrier of interconversion): 15.9 kcal/mol
Tco (coalescence temperature) ([10]; variable temperature 1H NMR in DMSO-d6): 60 °C
SMILES: CCC(C)N1c2ccccc2C(=O)N(C)c2cnc(Nc3ccc(C(=O)N4CCC(N5CCN(C)CC5)CC4)cc3OC)nc21 (stereo not drawn) [JWG-071]
Ambit score (ERK5) [7]: less than 10%

The next lines start with the compound.

SMILES: CC(C)Oc1cc(C(=O)N2CCC(N3CCN(C)CC3)CC2)ccc1Nc1ccc2c(n1)N(C1CCCC1)c1ccccc1C(=O)N2C [JWG-115]
decrease of activity against BRD4 compared to the pyrimidine analogs XMD11–50 and JWG-047 ([2]; pyridine vs pyrimidine core): 4–8 fold
IC50 ([2]; read-out: BRD4 IC50, value as stated in text): 1 µM
IC50 [2, 12]: 1.08 ± 0.05 µM
IC50 [3, 13]: 1.1 ± 0.05 µM
IC50 [4]: > 10000 nM
IC50 [1, 14]: > 3300 nM
BROMOscan binding among BET family [11]: strong binding
BROMOscan binding outside BET family [11]: no binding

SMILES: COc1cc(C(=O)N2CCC(N3CCN(C)CC3)CC2)ccc1Nc1ncc2c(n1)N(C)c1ccccc1C(=O)N2C [XMD11–50 (LRRK2-IN-1)]
IC50 [1]: 3.4 ± 1.7 nM

SMILES: CCOc1cc(C(=O)N2CCC(N3CCN(C)CC3)CC2)ccc1Nc1ncc2c(n1)N(C1CCCC1)c1ccccc1C(=O)N2C [XMD17–109 (ERK5-IN-1), reference compound]
IC50 [2]: 0.217 ± 0.008 µM
IC50 [3]: 0.68 ± 0.03 µM
